Results reported in ChEMBL document CHEMBL2062435, “Synthesis and in vitro antibacterial activity of gemifloxacin derivatives containing a substituted benzyloxime moiety” (2012).

test system: Klebsiella pneumoniae; assay: Antimicrobial activity against Klebsiella pneumoniae 10-2 after 18-24 hrs by two-fold serial dilution method; assay type: functional
In short: (§1)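 Agar-medium twofold serial dilution against Gram-positive and Gram-negative strains; MIC taken as the lowest compound concentration giving complete inhibition of bacterial growth after incubation at 35 °C for 18-24 h.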

SMILES	MIC [µg/mL]
COc1ccc(CO/N=C2\CN(c3nc4c(cc3F)c(=O)c(C(=O)O)cn4C3CC3)CC2CN)cc1.CS(=O)(=O)O (racemic)	128

test system: Enterococcus faecalis; assay: Antimicrobial activity against Enterococcus faecalis 10-6 after 18-24 hrs by two-fold serial dilution method; assay type: functional; in short: as §1

SMILES	MIC [µg/mL]
COc1ccc(CO/N=C2\CN(c3nc4c(cc3F)c(=O)c(C(=O)O)cn4C3CC3)CC2CN)cc1.CS(=O)(=O)O (racemic)	2

test system: Klebsiella pneumoniae; assay: Antimicrobial activity against Klebsiella pneumoniae 10-3 after 18-24 hrs by two-fold serial dilution method; assay type: functional; in short: as §1

SMILES	MIC [µg/mL]
COc1ccc(CO/N=C2\CN(c3nc4c(cc3F)c(=O)c(C(=O)O)cn4C3CC3)CC2CN)cc1.CS(=O)(=O)O (racemic)	4

test system: Pseudomonas aeruginosa; assay: Antimicrobial activity against extended spectrum beta-lactamases-producing Pseudomonas aeruginosa 10-15 after 18-24 hrs by two-fold serial dilution method; assay type: functional; in short: as §1

SMILES	MIC [µg/mL]
COc1ccc(CO/N=C2\CN(c3nc4c(cc3F)c(=O)c(C(=O)O)cn4C3CC3)CC2CN)cc1.CS(=O)(=O)O (racemic)	8

test system: Staphylococcus aureus; assay: Antimicrobial activity against extended spectrum beta-lactamases-producing methicillin-resistant Staphylococcus aureus 10-15 after 18-24 hrs by two-fold serial dilution method; assay type: functional
In short: (§2)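 Agar twofold serial dilution MIC against clinical isolates. MIC was taken as the lowest concentration giving complete inhibition of bacterial growth after incubation at 35 °C for 18-24 h.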

SMILES	MIC [µg/mL]
COc1ccc(CO/N=C2\CN(c3nc4c(cc3F)c(=O)c(C(=O)O)cn4C3CC3)CC2CN)cc1.CS(=O)(=O)O (racemic)	0.25

test system: Staphylococcus epidermidis; assay: Antimicrobial activity against extended spectrum beta-lactamases-producing methicillin-resistant Staphylococcus epidermidis 10-13 after 18-24 hrs by two-fold serial dilution method; assay type: functional; in short: as §2

SMILES	MIC [µg/mL]
COc1ccc(CO/N=C2\CN(c3nc4c(cc3F)c(=O)c(C(=O)O)cn4C3CC3)CC2CN)cc1.CS(=O)(=O)O (racemic)	0.5

test system: Enterococcus faecalis; assay: Antimicrobial activity against Enterococcus faecalis 10-7 after 18-24 hrs by two-fold serial dilution method; assay type: functional; in short: as §1

SMILES	MIC [µg/mL]
COc1ccc(CO/N=C2\CN(c3nc4c(cc3F)c(=O)c(C(=O)O)cn4C3CC3)CC2CN)cc1.CS(=O)(=O)O (racemic)	1

test system: Pseudomonas aeruginosa; assay: Antimicrobial activity against extended spectrum beta-lactamases-producing Pseudomonas aeruginosa 10-5 after 18-24 hrs by two-fold serial dilution method; assay type: functional; in short: as §1

SMILES	MIC [µg/mL]
COc1ccc(CO/N=C2\CN(c3nc4c(cc3F)c(=O)c(C(=O)O)cn4C3CC3)CC2CN)cc1.CS(=O)(=O)O (racemic)	4

test system: Staphylococcus epidermidis; assay: Antimicrobial activity against extended spectrum beta-lactamases-producing methicillin-sensitive Staphylococcus epidermidis 10-13 after 18-24 hrs by two-fold serial dilution method; assay type: functional; in short: as §1

SMILES	MIC [µg/mL]
COc1ccc(CO/N=C2\CN(c3nc4c(cc3F)c(=O)c(C(=O)O)cn4C3CC3)CC2CN)cc1.CS(=O)(=O)O (racemic)	0.03

test system: Staphylococcus aureus; assay: Antimicrobial activity against extended spectrum beta-lactamases-producing methicillin-sensitive Staphylococcus aureus 10-13 after 18-24 hrs by two-fold serial dilution method; assay type: functional; in short: as §1

SMILES	MIC [µg/mL]
COc1ccc(CO/N=C2\CN(c3nc4c(cc3F)c(=O)c(C(=O)O)cn4C3CC3)CC2CN)cc1.CS(=O)(=O)O (racemic)	0.015

test system: Staphylococcus epidermidis; assay: Antimicrobial activity against extended spectrum beta-lactamases-producing methicillin-sensitive Staphylococcus epidermidis 10-15 after 18-24 hrs by two-fold serial dilution method; assay type: functional; in short: as §1

SMILES	MIC [µg/mL]
COc1ccc(CO/N=C2\CN(c3nc4c(cc3F)c(=O)c(C(=O)O)cn4C3CC3)CC2CN)cc1.CS(=O)(=O)O (racemic)	2

test system: Klebsiella pneumoniae; assay: Antimicrobial activity against extended spectrum beta-lactamases-producing Klebsiella pneumoniae 10-2 after 18-24 hrs by two-fold serial dilution method; assay type: functional; in short: as §1

SMILES	MIC [µg/mL]
COc1ccc(CO/N=C2\CN(c3nc4c(cc3F)c(=O)c(C(=O)O)cn4C3CC3)CC2CN)cc1.CS(=O)(=O)O (racemic)	128

test system: Klebsiella pneumoniae; assay: Antimicrobial activity against Klebsiella pneumoniae 10-4 after 18-24 hrs by two-fold serial dilution method; assay type: functional; in short: as §1

SMILES	MIC [µg/mL]
COc1ccc(CO/N=C2\CN(c3nc4c(cc3F)c(=O)c(C(=O)O)cn4C3CC3)CC2CN)cc1.CS(=O)(=O)O (racemic)	128

test system: Pseudomonas aeruginosa; assay: Antimicrobial activity against Pseudomonas aeruginosa 10-12 after 18-24 hrs by two-fold serial dilution method; assay type: functional; in short: as §1

SMILES	MIC [µg/mL]
COc1ccc(CO/N=C2\CN(c3nc4c(cc3F)c(=O)c(C(=O)O)cn4C3CC3)CC2CN)cc1.CS(=O)(=O)O (racemic)	2

test system: Escherichia coli; assay: Antimicrobial activity against Escherichia coli 10-3 after 18-24 hrs by two-fold serial dilution method; assay type: functional; in short: as §1

SMILES	MIC [µg/mL]
COc1ccc(CO/N=C2\CN(c3nc4c(cc3F)c(=O)c(C(=O)O)cn4C3CC3)CC2CN)cc1.CS(=O)(=O)O (racemic)	8

test system: Klebsiella pneumoniae; assay: Antimicrobial activity against extended spectrum beta-lactamases-producing Klebsiella pneumoniae 10-1 after 18-24 hrs by two-fold serial dilution method; assay type: functional; in short: as §1

SMILES	MIC [µg/mL]
COc1ccc(CO/N=C2\CN(c3nc4c(cc3F)c(=O)c(C(=O)O)cn4C3CC3)CC2CN)cc1.CS(=O)(=O)O (racemic)	64

test system: Streptococcus pneumoniae; assay: Antimicrobial activity against extended spectrum beta-lactamases-producing Streptococcus pneumoniae 10-4 after 18-24 hrs by two-fold serial dilution method; assay type: functional; in short: as §1

SMILES	MIC [µg/mL]
COc1ccc(CO/N=C2\CN(c3nc4c(cc3F)c(=O)c(C(=O)O)cn4C3CC3)CC2CN)cc1.CS(=O)(=O)O (racemic)	0.125

test system: Escherichia coli; assay: Antimicrobial activity against Escherichia coli 10-1 after 18-24 hrs by two-fold serial dilution method; assay type: functional; in short: as §1

SMILES	MIC [µg/mL]
COc1ccc(CO/N=C2\CN(c3nc4c(cc3F)c(=O)c(C(=O)O)cn4C3CC3)CC2CN)cc1.CS(=O)(=O)O (racemic)	32

test system: Staphylococcus aureus; assay: Antimicrobial activity against Staphylococcus aureus ATCC […] after 18-24 hrs by two-fold serial dilution method; assay type: functional; in short: as §1

SMILES	MIC [µg/mL]
COc1ccc(CO/N=C2\CN(c3nc4c(cc3F)c(=O)c(C(=O)O)cn4C3CC3)CC2CN)cc1.CS(=O)(=O)O (racemic)	0.015

test system: Enterococcus faecium; assay: Antimicrobial activity against Enterococcus faecium 10-9 after 18-24 hrs by two-fold serial dilution method; assay type: functional; in short: as §1

SMILES	MIC [µg/mL]
COc1ccc(CO/N=C2\CN(c3nc4c(cc3F)c(=O)c(C(=O)O)cn4C3CC3)CC2CN)cc1.CS(=O)(=O)O (racemic)	8

test system: Pseudomonas aeruginosa; assay: Antimicrobial activity against extended spectrum beta-lactamases-producing Pseudomonas aeruginosa 10-20 after 18-24 hrs by two-fold serial dilution method; assay type: functional; in short: as §1

SMILES	MIC [µg/mL]
COc1ccc(CO/N=C2\CN(c3nc4c(cc3F)c(=O)c(C(=O)O)cn4C3CC3)CC2CN)cc1.CS(=O)(=O)O (racemic)	2

test system: Klebsiella pneumoniae; assay: Antimicrobial activity against extended spectrum beta-lactamases-producing Klebsiella pneumoniae 10-3 after 18-24 hrs by two-fold serial dilution method; assay type: functional; in short: as §1

SMILES	MIC [µg/mL]
COc1ccc(CO/N=C2\CN(c3nc4c(cc3F)c(=O)c(C(=O)O)cn4C3CC3)CC2CN)cc1.CS(=O)(=O)O (racemic)	128

test system: Escherichia coli; assay: Antimicrobial activity against extended spectrum beta-lactamases-producing Escherichia coli 10-3 after 18-24 hrs by two-fold serial dilution method; assay type: functional; in short: as §1

SMILES	MIC [µg/mL]
COc1ccc(CO/N=C2\CN(c3nc4c(cc3F)c(=O)c(C(=O)O)cn4C3CC3)CC2CN)cc1.CS(=O)(=O)O (racemic)	16

test system: Staphylococcus aureus; assay: Antimicrobial activity against extended spectrum beta-lactamases-producing methicillin-sensitive Staphylococcus aureus 10-14 after 18-24 hrs by two-fold serial dilution method; assay type: functional; in short: as §1

SMILES	MIC [µg/mL]
COc1ccc(CO/N=C2\CN(c3nc4c(cc3F)c(=O)c(C(=O)O)cn4C3CC3)CC2CN)cc1.CS(=O)(=O)O (racemic)	0.03

test system: Pseudomonas aeruginosa; assay: Antimicrobial activity against extended spectrum beta-lactamases-producing Pseudomonas aeruginosa 10-18 after 18-24 hrs by two-fold serial dilution method; assay type: functional; in short: as §1

SMILES	MIC [µg/mL]
COc1ccc(CO/N=C2\CN(c3nc4c(cc3F)c(=O)c(C(=O)O)cn4C3CC3)CC2CN)cc1.CS(=O)(=O)O (racemic)	4

test system: Staphylococcus epidermidis; assay: Antimicrobial activity against extended spectrum beta-lactamases-producing methicillin-sensitive Staphylococcus epidermidis 10-11 after 18-24 hrs by two-fold serial dilution method; assay type: functional; in short: as §1

SMILES	MIC [µg/mL]
COc1ccc(CO/N=C2\CN(c3nc4c(cc3F)c(=O)c(C(=O)O)cn4C3CC3)CC2CN)cc1.CS(=O)(=O)O (racemic)	0.5

test system: Enterococcus faecalis; assay: Antimicrobial activity against Enterococcus faecalis 10-5 after 18-24 hrs by two-fold serial dilution method; assay type: functional; in short: as §1

SMILES	MIC [µg/mL]
COc1ccc(CO/N=C2\CN(c3nc4c(cc3F)c(=O)c(C(=O)O)cn4C3CC3)CC2CN)cc1.CS(=O)(=O)O (racemic)	0.125

test system: Staphylococcus epidermidis; assay: Antimicrobial activity against extended spectrum beta-lactamases-producing methicillin-resistant Staphylococcus epidermidis 10-10 after 18-24 hrs by two-fold serial dilution method; assay type: functional; in short: as §2

SMILES	MIC [µg/mL]
COc1ccc(CO/N=C2\CN(c3nc4c(cc3F)c(=O)c(C(=O)O)cn4C3CC3)CC2CN)cc1.CS(=O)(=O)O (racemic)	0.5

test system: Escherichia coli; assay: Antimicrobial activity against Escherichia coli ATCC 25922 after 18-24 hrs by two-fold serial dilution method; assay type: functional; in short: as §1

SMILES	MIC [µg/mL]
COc1ccc(CO/N=C2\CN(c3nc4c(cc3F)c(=O)c(C(=O)O)cn4C3CC3)CC2CN)cc1.CS(=O)(=O)O (racemic)	0.06

test system: Pseudomonas aeruginosa; assay: Antimicrobial activity against extended spectrum beta-lactamases-producing Pseudomonas aeruginosa 10-9 after 18-24 hrs by two-fold serial dilution method; assay type: functional; in short: as §1

SMILES	MIC [µg/mL]
COc1ccc(CO/N=C2\CN(c3nc4c(cc3F)c(=O)c(C(=O)O)cn4C3CC3)CC2CN)cc1.CS(=O)(=O)O (racemic)	4

test system: Staphylococcus aureus; assay: Antimicrobial activity against extended spectrum beta-lactamases-producing methicillin-resistant Staphylococcus aureus 10-11 after 18-24 hrs by two-fold serial dilution method; assay type: functional; in short: as §2

SMILES	MIC [µg/mL]
COc1ccc(CO/N=C2\CN(c3nc4c(cc3F)c(=O)c(C(=O)O)cn4C3CC3)CC2CN)cc1.CS(=O)(=O)O (racemic)	1

test system: Escherichia coli; assay: Antimicrobial activity against extended spectrum beta-lactamases-producing Escherichia coli 10-2 after 18-24 hrs by two-fold serial dilution method; assay type: functional; in short: as §1

SMILES	MIC [µg/mL]
COc1ccc(CO/N=C2\CN(c3nc4c(cc3F)c(=O)c(C(=O)O)cn4C3CC3)CC2CN)cc1.CS(=O)(=O)O (racemic)	128

test system: Escherichia coli; assay: Antimicrobial activity against Escherichia coli 10-2 after 18-24 hrs by two-fold serial dilution method; assay type: functional; in short: as §1

SMILES	MIC [µg/mL]
COc1ccc(CO/N=C2\CN(c3nc4c(cc3F)c(=O)c(C(=O)O)cn4C3CC3)CC2CN)cc1.CS(=O)(=O)O (racemic)	2

test system: Enterococcus faecium; assay: Antimicrobial activity against Enterococcus faecium 10-5 after 18-24 hrs by two-fold serial dilution method; assay type: functional; in short: as §1

SMILES	MIC [µg/mL]
COc1ccc(CO/N=C2\CN(c3nc4c(cc3F)c(=O)c(C(=O)O)cn4C3CC3)CC2CN)cc1.CS(=O)(=O)O (racemic)	4

test system: Escherichia coli; assay: Antimicrobial activity against extended spectrum beta-lactamases-producing Escherichia coli 10-4 after 18-24 hrs by two-fold serial dilution method; assay type: functional; in short: as §1

SMILES	MIC [µg/mL]
COc1ccc(CO/N=C2\CN(c3nc4c(cc3F)c(=O)c(C(=O)O)cn4C3CC3)CC2CN)cc1.CS(=O)(=O)O (racemic)	2

test system: Streptococcus pneumoniae; assay: Antimicrobial activity against extended spectrum beta-lactamases-producing Streptococcus pneumoniae 10-1 after 18-24 hrs by two-fold serial dilution method; assay type: functional; in short: as §1

SMILES	MIC [µg/mL]
COc1ccc(CO/N=C2\CN(c3nc4c(cc3F)c(=O)c(C(=O)O)cn4C3CC3)CC2CN)cc1.CS(=O)(=O)O (racemic)	0.125
